Assay results pooled from the literature.
Lines come from different studies, so protocols differ.
Target: Bone morphogenetic protein receptor type-2 (BMPR2, Homo sapiens, UniProt Q13873)
One construct used (Q13873 27-1038): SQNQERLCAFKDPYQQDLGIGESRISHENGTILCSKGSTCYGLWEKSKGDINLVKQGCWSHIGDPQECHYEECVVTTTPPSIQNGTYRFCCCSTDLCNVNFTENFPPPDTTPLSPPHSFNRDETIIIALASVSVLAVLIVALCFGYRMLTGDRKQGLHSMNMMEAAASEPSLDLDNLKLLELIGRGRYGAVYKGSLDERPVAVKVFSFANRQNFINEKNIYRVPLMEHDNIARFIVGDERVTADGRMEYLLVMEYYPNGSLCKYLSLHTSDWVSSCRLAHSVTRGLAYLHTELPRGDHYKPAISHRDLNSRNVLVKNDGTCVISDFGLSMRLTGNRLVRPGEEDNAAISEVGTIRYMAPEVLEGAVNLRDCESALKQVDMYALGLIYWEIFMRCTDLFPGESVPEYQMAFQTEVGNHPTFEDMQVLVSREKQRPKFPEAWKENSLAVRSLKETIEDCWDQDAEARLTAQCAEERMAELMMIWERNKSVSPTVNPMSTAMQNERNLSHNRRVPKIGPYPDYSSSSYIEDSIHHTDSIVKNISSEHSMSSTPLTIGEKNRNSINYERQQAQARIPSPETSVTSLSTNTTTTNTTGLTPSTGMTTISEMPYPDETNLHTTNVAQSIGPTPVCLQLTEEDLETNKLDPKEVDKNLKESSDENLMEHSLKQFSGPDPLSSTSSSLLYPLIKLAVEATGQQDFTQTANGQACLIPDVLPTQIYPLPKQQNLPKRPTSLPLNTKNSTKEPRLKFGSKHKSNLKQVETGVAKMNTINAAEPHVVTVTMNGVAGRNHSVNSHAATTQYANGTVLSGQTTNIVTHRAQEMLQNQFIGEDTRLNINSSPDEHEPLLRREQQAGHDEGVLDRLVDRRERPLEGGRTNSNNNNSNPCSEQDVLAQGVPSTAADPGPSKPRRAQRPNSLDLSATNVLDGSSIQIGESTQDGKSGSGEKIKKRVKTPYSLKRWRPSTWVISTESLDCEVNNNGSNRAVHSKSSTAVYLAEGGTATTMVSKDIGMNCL

SMILES	effect on	method	concentration	remaining binding [%]
O=C(O)c1cc(-c2ccc(C3CCNCC3)cc2)c2ccc(-c3ccc(C(F)(F)F)cc3)cc2c1	cell-free assay	competition with immobilised ligand	1 µM	100
COc1cnc(Nc2cccc(S(N)(=O)=O)c2)nc1N1CCN(c2ccccc2)CC1	binding	competition with immobilised ligand	1 µM	0.1
CCC(=N\O)/C(C)=C/c1ccc(F)cc1	cell-free assay	competition with immobilised ligand	1 µM	81
O=C(NCCCN1CCOCC1)c1ccc(Nc2nccc(-c3cc4ccccc4s3)n2)cc1	binding	competition with immobilised ligand	1 µM	66
N[C@@H]1CCN(c2nccc(-c3cnn4ncccc34)n2)C1	binding		1 µM	100
CNCc1ccccc1-c1csc([C@@H](C)Nc2nc(C)nc3cc(OC)c(OC)cc23)c1	cell-free assay	competition with immobilised ligand	1 µM	100
c1cncc(-c2cccc(Nc3nccc(NC4CCCCC4)n3)c2)c1	binding	competition with immobilised ligand	10 µM	40
O=C(Nc1c[nH]nc1C(=O)NC1CCNCC1)c1cc(F)cc(F)c1	binding	competition with immobilised ligand	1 µM	100
C[C@@H]1CN(c2ccc3ncc(-c4ccc5[nH]nc(C6CC6)c5c4)n3n2)C[C@H](C)O1	binding	competition with immobilised ligand	50 nM	89
CCOC(=O)c1cc2cc(-c3cc(C(=O)NCc4ccc(C(=O)O)cc4)nn3C)ccc2[nH]1	cell-free assay	competition with immobilised ligand	0.1 µM	82
F[C@@H]1CCN(c2nccc(-c3cnn4ncccc34)n2)C1	binding		1 µM	100
Nc1ncc2c(n1)-c1c([nH]c3ccc(C#CC4CC4)cc13)CCCC2	binding	competition with immobilised ligand	1 µM	96
C[C@@H]1CN(c2cc(-c3nn(C)c4ccc(OC5(C)CC5)cc34)ncn2)C[C@H](C)O1	cell-free assay	competition with immobilised ligand	1 µM	54
COc1cnc(Nc2cccc(S(N)(=O)=O)c2)nc1N1CCN(c2ccccc2)C(=O)C1	binding	competition with immobilised ligand	1 µM	0
CN(C)c1nccc(-c2cnc3ncccn23)n1	binding		1 µM	67
NS(=O)(=O)c1cc(NC(=O)Cc2ccccc2)ccc1Oc1cccc(Cl)c1	cell-free assay	competition with immobilised ligand	1 µM	73
Cc1cnn2ncc(-c3ccnc(N(C)C)n3)c2c1	binding		1 µM	99
O=C(c1ccc(Nc2ncc(Cl)c(-c3cc4ccccc4s3)n2)cc1)N1CCC(N2CCCC2)CC1	binding	competition with immobilised ligand	1 µM	29
CN(C)c1ncc(F)c(-c2cnn3ncccc23)n1	binding		1 µM	74
CS(=O)(=O)N1CCCC(NC(=O)[C@H](CCC2CCCCC2)NC(=O)c2ccc(CNC(=O)c3cnc4ccccn34)cc2)C1 (stereo partly drawn)	cell-free assay	competition with immobilised ligand	0.1 µM	100
CC1CCCN1c1nccc(-c2cnn3ncccc23)n1 (stereo not drawn)	binding		1 µM	97
Cc1cnc(Nc2ccc(C(=O)N3CCC(N4CCCC4)CC3)cc2)nc1-c1cc2ccccc2s1	binding	competition with immobilised ligand	1 µM	25
C[C@@H]1CCN(c2nccc(-c3cnn4ncccc34)n2)C1	binding		1 µM	90
CCN1CCN(Cc2ccc(C(=O)Nc3ccc(C)c(Oc4ccc5c(c4)CC(=O)N5)c3)cc2C(F)(F)F)CC1	binding	competition with immobilised ligand	1 µM	100
